STAT3 act-1 – IL-6 driven STAT3 reporter potentiators, primary screen, U3A cells, luciferase, luminescence, MLSCN library | IL-6 STAT3-luciferase reporter; 100% = signal with IL-6 EC80 alone | activation (% of control), % at 5.6 µM | actives 0.91% (n = 190,000);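 active = activation above the screen-wide mean of compound activation plus 3 SD, cut at about 130% in these data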;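 also: 0% = background luminescence of wells with medium and substrate only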
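Material: STAT3-luciferase reporter U3A cells; Probe or stimulus: IL-6 (33 ng/mL); Incubation: compound pre-incubation 1 h before IL-6, then 6 h stimulation at 37 °C; Technique: luminescence from STAT3-driven luciferase reporter; Evaluation: % activation versus median of IL-6-stimulated wells; Controls: IL-6-only high control.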
APP 5'UTR act – activators of APP 5'UTR luciferase reporter, primary screen, SH-SY5Y cells | SH-SY5Y APP 5'UTR luciferase reporter, luminescence; zero percent = DMSO vehicle wells | activation, % at 2 µM | actives 1% (n = 190,000);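 active = activation above a set limit, based on mean plus 3 SD of controls, cut at about 140% in these data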
STAT1 act-1 – STAT1 signaling activators, primary screen, cell-based, HTS, luciferase reporter. activation (% of control), % at 5.5 µM. NIH 3T3 STAT1-luciferase reporter, IFN-gamma, luminescence; 100% = IFN-gamma alone, no compound. actives 2.6% (n = 200,000);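 active = activation above the screen-wide mean activation plus 3 SD, cut at about 130% in these data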;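 also: raw ratio to IFN-gamma control signal so 100% means no change and 0% no light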
STAT3 inh – IL-6 driven STAT3 reporter inhibitors, primary screen, U3A cells, luciferase, luminescence, MLSCN library. IL-6 STAT3-luciferase reporter; host cell line lacks STAT1. inhibition, % at 5.5 µM. actives 0.89% (n = 190,000);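 active = inhibition above the mean inhibition across all screened compounds plus 3 SD, cut at about 44% in these data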;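 also: 0% = DMSO only wells and 100% = 100 µM nifuroxazide control wells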
STAT1 blocker – STAT1 signaling inhibitors, primary screen, cell-based, HTS, luciferase reporter; inhibition, % at 5.5 µM; actives 0.35% (n = 200,000); NIH 3T3 STAT1-luciferase reporter, IFN-gamma, luminescence;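 active = inhibition above a set limit, the mean inhibition across all tested compounds plus 3 SD, cut at about 34% in these data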;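 also: 0% = IFN-gamma with DMSO and 100% = IFN-gamma with 300 µM nifuroxazide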
NF-kB expr up – activators of NF-kB expression in neurons, primary screen, cell-based, HTS; human neuronal cells, NF-kB reporter expression; hits give high values; actives 1.6% (n = 190,000); fold change at 12.5 µM; in the data active = fold change above about 3.3
STAT3 act-2 – STAT3 reporter potentiators, retest of hits, confirmation, U3A cells, luciferase, luminescence; shares compounds with STAT3 act-1; IL-6 potentiation; U3A cells lack STAT1; 100 means same as IL-6 alone; potentiation (% of control), % at 5.7 µM; actives 64% (n = 1,200); AID 1267, 2008;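 active = percent activation of the STAT3 luciferase reporter above a set limit taken from the earlier primary screen, cut at about 130% in these data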;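 also: 0% = background signal of medium plus substrate and 100% = median of IL-6 with DMSO wells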
NFkB act STAT3ct – NF-kB reporter activators in human cells, counter-screen for STAT3 activator project. activation (% of control), % at 5.7 µM. shares compounds with STAT3 act-1. AID 1309, 2008. NF-kappaB reporter activation. actives 11% (n = 1,200); in the data active = activation above about 120%;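 also: reporter induced by TNF-alpha stimulation; 100% = median of stimulated DMSO wells and 0% = no signal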
STAT1 act-2 – STAT1 reporter activators, IFN-gamma induced, counter-screen for STAT3 activator project, cell-based, NIH 3T3, luciferase luminescence. shares compounds with STAT3 act-1. NIH 3T3 STAT1-luciferase reporter. activation (% of control), % at 5.7 µM. actives 13% (n = 1,200). AID 1318, 2008;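 active = activation above the solvent-only control well mean plus 3 SD, set per screening run, cut at about 120% in these data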;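 also: 100% = IFN-gamma with DMSO median signal so 100% means no change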
* marks the source's active call; other numbers are inactive results; i = inactive; / = no result shown. Hits are enriched below; roughly 5.1% of the tested compounds scored in any of these assays.

SMILES | STAT3 act-1 | APP 5'UTR act | STAT1 act-1 | STAT3 inh | STAT1 blocker | NF-kB expr up | STAT3 act-2 | NFkB act STAT3ct | STAT1 act-2
Cc1ccc(NC(=O)c2ccc(CSc3nccc(C)n3)cc2)cc1 | 101 | 19 | 99 | 4 | 1 | 1 | / | / | /
CCOC(=O)c1c(CSc2ccc(C)cc2)oc2ccc(O)cc12 | 99 | -10 | 98 | -1 | 2 | 1.9 | / | / | /
CN1CCN(C(=O)c2ccc3c(=O)n4c(nc3c2)CCCCC4)CC1 | 106 | -6 | 104 | -4 | -4 | 1.1 | / | / | /
C/C(=N\NC(=O)c1ccc(Cl)c(Cl)c1)c1ccc(Br)s1 | 100 | -52 | 108 | 5 | -9 | 1.1 | / | / | /
CCCc1nnc(N2C(=O)c3cccc4cccc(c34)C2=O)s1 | 160* | 16 | 93 | -61 | 7 | 0.87 | 146* | 101 | 90
O=C(N/N=C1/SCC(=O)N1Cc1ccco1)c1ccccc1F | 99 | 15 | 96 | 6 | 2 | 0.94 | / | / | /
O=C(COc1ccc(OCc2ccccc2)cc1)NN=C1CCCC1 | 106 | 12 | 111 | -6 | -12 | 1 | / | / | /
COCCn1c(SCc2cc(C(C)=O)ccc2OC)nc2cc(Cl)ccc2c1=O | 97 | -13 | 103 | 8 | -3 | 0.54 | / | / | /
Cn1cnnc1SCC(=O)Nc1ccc(Cl)c(S(=O)(=O)N2CCOCC2)c1 | 101 | -20 | 99 | 1 | 0 | 1.2 | / | / | /
Nc1nc2c(c(=O)[nH]1)C(c1cccc3ccccc13)C1=C(N2)c2ccccc2C1=O (centres undefined) | 103 | 15 | 100 | 5 | 0 | 0.88 | / | / | /
CCN(CC)S(=O)(=O)c1cc(NC(=O)C(C)N2CCc3ccccc32)ccc1C (centres undefined) | 142* | -7 | 91 | -41 | 8 | 0.97 | 141* | 107 | 105
CC1(C)CC2CC(C)(CN2S(=O)(=O)c2ccc(C(=O)Nc3ccc(S(=O)(=O)N4CCOCC4)cc3)cc2)C1 (centres undefined) | 69 | 5 | 87 | 36 | 15 | 0.8 | / | / | /
COc1ccc(-c2nc3scc(-c4ccccc4)n3n2)cc1 | 160* | 27 | 89 | -67 | 12 | 1.2 | 144* | 103 | 95
Cc1ccc(OC(=O)c2oc3ccc(F)cc3c2C)c(C)c1 | 159* | 1 | 95 | -67 | 6 | 2.8 | 137* | 110 | 94
CNc1nc(-c2c[nH]c3ccccc23)cs1 | 161* | -7 | 95 | -60 | 6 | 0.6 | 152* | 100 | 95
O=S(=O)(c1ccc(-c2csc(-c3cccnc3)n2)cc1)N1CCOCC1 | 85 | 0 | 103 | 20 | -4 | 1.4 | / | / | /
Cc1cccc2nc(-c3ccccc3)nc(N[C@@H](CO)c3ccccc3)c12 | 91 | 1 | 93 | 11 | 8 | 1.2 | / | / | /
Clc1ccc2oc(-c3ccccc3)nc2c1 | 117 | -8 | 128 | -20 | -34 | 2.1 | / | / | /
CC1(C)C2C/C(=N\O)C(C)(/[N+]([O-])=C/c3cccc([N+](=O)[O-])c3)CC21 (centres undefined) | 98 | 10 | 81 | 8 | 18 | 1.3 | / | / | /
N/C(=N\OC(=O)c1ccccc1)c1ccncc1 | 98 | 38 | 115 | 9 | -18 | 1.1 | / | / | /
CNc1cc([N+](=O)[O-])ccc1N/C=C/C(=O)c1cccs1 | 176* | 3 | 105 | -92 | -6 | 0.47 | 153* | 106 | 101
Clc1cccc(Cl)c1Cn1cnc2c(N3CCCCCC3)ncnc21 | 138* | 16 | 103 | -41 | -4 | 0.91 | 139* | 105 | 103
CCn1ccc(-c2ccccc2)c(C#N)c1=O | 110 | 1 | 101 | -1 | -1 | 0.89 | / | / | /
O=C(NCc1cccnc1)C(=O)Nc1nccs1 | 95 | 2 | 104 | 6 | -4 | 1.1 | / | / | /
Cc1ccc(O)c(-c2cc(-c3ccccc3C)[nH]n2)c1 | 113 | 55 | 106 | -12 | -9 | 2.8 | / | / | /
SMILES | STAT3 act-1 | APP 5'UTR act | STAT1 act-1 | STAT3 inh | STAT1 blocker | NF-kB expr up | STAT3 act-2 | NFkB act STAT3ct | STAT1 act-2
CCN(C(=O)COC(=O)/C=C/c1ccccc1[N+](=O)[O-])C1CCS(=O)(=O)C1 (centres undefined) | 149* | 11 | 71 | -51 | 32 | 0.74 | 141* | 105 | 71
COc1ccc(-c2csc(NC(=O)CSc3nc(SC)ns3)n2)cc1 | 137* | 23 | 113 | -47 | -14 | 1.6 | 140* | 99 | 114
Cc1ccc(NC(=S)N2CCCC(CO)C2)c(C)c1 (centres undefined) | 105 | -10 | 116 | 0 | -21 | 1.2 | / | / | /
O=C(NC(=S)Nc1ccccc1N1CCCC1)c1cccc(F)c1 | 152* | -1 | 93 | -57 | 6 | 1.2 | 154* | 105 | 89
Cc1cc2c(cc1C)CSC(c1ccc3ccccc3c1O)SC2 | 152* | 10 | 101 | -61 | -2 | 1.2 | 128 | 96 | 97
Cc1ccc(-c2nnn(CC(=O)N(c3ccccc3F)C(C(=O)NCC3CCCO3)c3c[nH]c4ccccc34)n2)cc1 (centres undefined) | 145* | 5 | 100 | -48 | 0 | 0.8 | 129 | 100 | 100
O=c1c(-c2n[nH]c(=S)o2)cccn1Cc1ccccc1 | 95 | 1 | 92 | 6 | 9 | 1.3 | / | / | /
Cc1cccc(NC(=S)NCCc2ccccc2)n1 | 92 | -2 | 99 | 15 | 2 | / | / | / | /
Oc1ccccc1-c1cc(-c2ccccc2)no1 | 162* | 255* | 108 | -63 | -9 | 12* | 175* | 124* | 100
